WT yeast gro inh = growth inhibition of WT yeast, mitochondrial fusion screen; AID 1362; inhibition, % at 10 µM; mitochondrial fusion phenotypic screen, WT strain; hit rate 2.1% among 190,000; in the data active = inhibition above about 58%; tested in S. cerevisiae
BB579 growth dn = chemicals that inhibit yeast BB579 growth in restrictive medium (lifespan-shortening candidates); S. cerevisiae BB579 growth, OD615, 48 h; inhibition, % at 10 µM; hit rate 0.51% among 140,000; AID 804;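 active = inhibition above a set limit, 3 SD over the mean compound inhibition, cut at about 44% in these data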
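Assay system: S. cerevisiae DeaD strain BB579 yeast. Medium: CSMM-D restrictive synthetic medium containing dextrose (glucose). Times: 4 h cell preincubation, 48 h compound exposure, 30 °C humidified. Signal: OD615 turbidity measurement. Benchmarks: positive control amphotericin B 10 µg/mL.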
RAM network inh = blocks the yeast RAM network; inhibition, % at 50 µM; AID 868; S. cerevisiae dse1pr::URA3 reporter, 5-FOA growth OD615, 2 d; analog-sensitive cbk1-as2 kinase mutant strain; hit rate 1.8% among 190,000;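 active = inhibition above a set limit, 3 SD over mean compound inhibition, cut at about 8.4% in these data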;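 note: inhibition rescues growth on 5-FOA so higher OD means more RAM inhibition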
Yeast life ext = extends the lifespan of yeast. S. cerevisiae growth with nicotinamide, OD615; deaD strain in restrictive glucose medium. AID 775. hit rate 0.68% among 130,000. inhibition of the nicotinamide effect, % at 10 µM;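 active = inhibition above a set limit, placed 3 SD over the median of all compounds, cut at about 26% in these data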
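Measured by: optical density (absorbance) at 615 nm; System: modified budding yeast, DeaD strain; Medium: restrictive CSMM-D dextrose medium; Timing: 4 h preincubation then 48 h treatment at 30 °C.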
A number is an active result; . = inactive; / = no result shown; ! = not active in a repeat. In the library only some 4.3% were active in any assay of this set; here they are far more common.

SMILES	WT yeast gro inh	BB579 growth dn	RAM network inh	Yeast life ext
CC1CCC(C(C)C)C(OC(=O)Cn2c(-c3ccc(Br)cc3)[n+](C)c3ccccc32)C1 (centres undefined)	66!	/	.	/
CC1CC1C(=O)OCC(=O)Nc1ccc2[nH]c(=O)[nH]c2c1 (centres undefined)	.	/	.	/
O=C(Nc1cccc(C(F)(F)F)c1)N(Cc1ccc(Cl)cc1)CC(O)C(F)(F)F (centres undefined)	84	.	.	.
O=C(Nc1ccc(Cl)cc1)OCc1cc(-c2ccccc2Cl)on1	.	.	.	.
Cc1cc(C)c(S(=O)(=O)N2CCC(C(=O)NCc3ccco3)CC2)c(C)c1	.	.	.	.
Clc1ccc(-c2csc3ncnc(N4CCc5ccccc5C4)c23)cc1	65	.	.	.
Cc1ccc(-c2nn(-c3ccccc3)cc2/C=C(\C#N)C(=O)NCc2ccccc2)cc1	.	.	.	.
CCOC(=O)c1c(NC(=O)CSc2ncnc3ccccc23)sc(C)c1C	.	.	8.9	.
CCOC(=O)c1c(N)sc2c(OC)c(Br)ccc12	.	94.6	.	.
O=C(O)CCCNc1ccc([N+](=O)[O-])c(NCCCC(=O)O)n1	.	/	.	/
O=[N+]([O-])c1c(C(Cl)Cl)nn(-c2ccccc2)c1N1CCCC1	.	.	.	45
COCCNC(=O)C(c1c[nH]c2ccccc12)N(C(=O)c1snc(C(N)=O)c1N)c1cccc(OC)c1 (centres undefined)	.	/	.	/
Cc1ccc(/C=N/N2CCOCC2)s1	.	/	.	/
COc1ccccc1-c1c(C)nn2c(N3CCCCCC3)cc(C)nc12	61	.	.	.
CCCCCCOc1ccc(N2C(=O)CC(S/C(N)=N/N=C(\C)c3cccs3)C2=O)cc1 (centres undefined)	.	.	.	.
COc1ccccc1NC(=O)c1c(Nc2ccccc2F)sc(C(=O)Nc2cccc(Cl)c2)c1N	.	.	11	.
O=S(=O)(Nn1cnnc1)c1ccc(F)cc1	.	/	.	/
COc1cc(/C=C(\C#N)c2ccccn2)ccc1OCC(=O)Nc1cccc(C(F)(F)F)c1	.	.	.	.
CCOC(=O)c1c(NC(=O)C(Sc2ccccc2)c2ccccc2)sc(C(N)=O)c1C (centres undefined)	.	.	.	.
COc1ccc(NS(=O)(=O)c2cc(NC(=O)c3cc(=O)c4ccccc4o3)ccc2OC)cc1	.	/	9.6	/
c1ccc(COc2ccc(OCCn3cncn3)cc2)cc1	.	.	.	.
O=C1CC(N2CCN(c3nc4ccccc4s3)CC2)C(=O)N1Cc1cccs1 (centres undefined)	.	98	.	.
CCOc1ccc(Nc2nc(N3CCCCC3)nc(N3CCCCC3)n2)cc1	61	.	.	.
O=C1C=C(Nc2ccccc2)c2ccccc2C1=O	73.9	/	.	/
Cc1cccc(-c2nc3sc(C)cc3c(=O)o2)c1	.	/	.	/
SMILES	WT yeast gro inh	BB579 growth dn	RAM network inh	Yeast life ext
Cc1ccc(C(=O)Oc2cc(C)n(C)c(=O)c2)cc1	.	.	.	.
Cc1ccc(OCC(=O)Nc2ccccc2N2CCCC2)c(C)c1	66	/	.	/
CCN1C(=O)C(CC(=O)Nc2ccc(Br)cc2)N(CCCc2ccccc2)C1=S (centres undefined)	.	.	11	.
Oc1ccc2ccccc2c1C=NC12CN3CCN(CN(C3)C1)C2	.	.	.	.
N#CCSc1ccc(-c2nc3ccccc3[nH]2)cn1	.	/	.	/
Cc1ccc(Nc2nc3nonc3[nH]c2=O)cc1C	.	.	.	.
CCCOC(=O)c1ccc(NC(=O)/C=C/c2cccs2)cc1	.	.	10	.
Cc1ccc(/C(O)=C2\C(=O)C(=O)N(c3cc(C)on3)C2c2cccc(Br)c2)cc1 (centres undefined)	.	.	.	27.3
CNC(=O)c1sc(N2N=C3/C(=C/c4ccccc4)CCCC3C2c2ccccc2)nc1C (centres undefined)	.	.	9.9	.
O=C(Oc1ccccc1/C=C\C(=O)c1cc2ccccc2o1)c1cccc(F)c1	.	.	10	.
COc1ccc(NC(=O)CN(c2ccc(C)cc2)S(C)(=O)=O)c(OC)c1	62	.	.	.
CCn1c2ccccc2c2cc(CNCc3ccc(OC)cc3OC)ccc21	84	/	.	/
CCC(CC)C(=O)OCC(=O)NC12CC3CC(CC(C3)C1)C2	.	.	.	.
Cc1ccnc(NS(=O)(=O)c2cnc(Cl)c(Br)c2)c1	.	.	.	.
COc1cc(OC)cc(C(=O)N[C@@H](CCSC)c2nc3ccccc3[nH]2)c1	.	/	.	/
COc1cccc(CC2(CO)CCCN(Cc3[nH]c4ccc(C)cc4c3C)C2)c1 (centres undefined)	81	/	.	/
CCN(c1ccccc1)S(=O)(=O)c1cnc[nH]1	59.4	.	.	.
Cc1ccc(NC(=O)OCc2cc(-c3ccccc3)on2)cc1	.	/	9.9	/
Cc1cc(NC(=O)CSc2nc3sc(C)c(C)c3c(=O)n2C2CCCC2)no1	.	.	.	.
COc1ccc(NC(=O)N2CCCC(c3nc(-c4ccc(OC)cc4)no3)C2)cc1 (centres undefined)	.	/	.	/
O=C(COc1ccc(Br)cc1Cl)NC1CCCCC1	.	.	8.9	.
O=C(Oc1ccc(Br)cc1C(=S)N1CCCC1)c1ccccc1Cl	.	.	.	.
CC(=O)N/C(=C\c1cccc([N+](=O)[O-])c1)C(=O)NC1CCCCC1	.	.	.	.
COC(=O)Cc1ccc(O)c(N)c1	.	/	.	/
Cc1cccc(Cn2c(C(=O)OC(C)C)cc3c2ccn3C)c1	.	.	11.2	.
SMILES	WT yeast gro inh	BB579 growth dn	RAM network inh	Yeast life ext
CCc1ccc(NS(=O)(=O)c2ccc(OC)c(C)c2)cc1	59	.	.	.
Cc1nc2sc3c(c2c(=O)o1)CC(C)(C)OC3	.	.	.	32
Cc1nn(Cc2ccccc2Cl)c(C)c1NC(=O)CCCn1nc([N+](=O)[O-])c(Cl)c1C	.	.	.	.
CCOC(=O)CSc1nnc(CSc2nc3sc4c(c3c(=O)[nH]2)CCC4)n1C	.	.	8.7	.
CCOC(=O)c1ccc(Oc2ccc(C(F)(F)F)cn2)cc1	.	/	.	/
COc1ccccc1CNC(=O)c1nn(-c2ccc(C)cc2)c(=O)c2c1c1ccccc1n2C	.	.	9.4	.
O=C(CSc1nnc(CCc2ccccc2)n1-c1ccc(Cl)cc1)c1ccccc1	67	.	.	.
Cc1ccc(C)c(NC(=O)CSc2nc3ccc(N4C(=O)c5ccccc5C4=O)cc3s2)c1	.	.	.	.
COc1cc(OC)c(C(=O)CCCN2CCCC2)c(OC)c1	.	.	.	.
Oc1c(Br)cc(Cl)cc1C=Nc1ccccc1Br	.	65	.	.
COCCNC(=S)N(CCc1c(C)[nH]c2ccc(C)cc12)Cc1ccco1	.	/	.	/

Compound activity: PubChem, SRMLSC
